Laboratory results as given in ChEMBL document CHEMBL1132923, “Substituted benzamide inhibitors of human rhinovirus 3C protease: structure-based design, synthesis, and biological evaluation” (J Med Chem, 2000).
pEC50, pKi: −log10 of the molar value. Converted amounts (≈) assume the structure as drawn. The source made the active and inactive calls. No cut-off for these calls is given here.

Target: T1, Human rhinovirus A protease (Human rhinovirus sp.) (UniProt Q4U254)
T1 sequence (whole entry): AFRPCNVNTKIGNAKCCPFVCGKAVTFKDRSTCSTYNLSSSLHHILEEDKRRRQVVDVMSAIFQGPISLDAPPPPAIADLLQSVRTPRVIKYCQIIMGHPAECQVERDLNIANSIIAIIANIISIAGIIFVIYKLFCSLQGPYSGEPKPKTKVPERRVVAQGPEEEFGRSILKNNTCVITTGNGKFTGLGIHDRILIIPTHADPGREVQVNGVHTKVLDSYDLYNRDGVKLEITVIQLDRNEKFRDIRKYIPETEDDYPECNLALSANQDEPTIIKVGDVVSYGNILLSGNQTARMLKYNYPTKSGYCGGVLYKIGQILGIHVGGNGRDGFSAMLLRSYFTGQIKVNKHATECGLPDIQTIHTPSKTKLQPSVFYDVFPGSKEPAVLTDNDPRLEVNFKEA
Test: The compound was tested for irreversible inhibition of Human Rhinovirus (HRV) 3C Protease.
Details: not given
Summary of the method: (§1)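 For serotype 14 3C protease under irreversible inactivation, reactions were started by adding 50 nM enzyme to 1 µM FRET substrate plus typically three to five inhibitor concentrations, monitored continuously. First-order inactivation rate constants came from nonlinear regression when <20% substrate was consumed; otherwise data were corrected for substrate depletion. kobs/[I] was derived by the slope method.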

Compound | K obs / 1 [M⁻¹ s⁻¹]
CCOC(=O)/C=C/c1ccc(OCc2ccccc2)c(C(N)=O)c1 | 30

Target: T2, Human rhinovirus A protease (Human rhinovirus sp., UniProt Q4U254)
T2 sequence (Q4U254 whole entry): T1 sequence (whole entry)
Test: Inhibition of Human Rhinovirus (HRV-14) 3C Protease
Details: not given
Summary of the method: (§2)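 Serotype 14 3C protease activity was followed by a fluorescence resonance energy transfer substrate assay, and reversible inhibition constants (Ki) were determined from it.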

Compound | pKi
NC(=O)c1cccc(C=O)c1 | 3.98

Test system: HeLa
Test: Antiviral activity using H1HeLa cells (ATCC) infected with HRV-14 (range)
Type: functional, cell-based
Details: Homo sapiens
Summary of the method: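 H1-HeLa cells were grown in MEM with 10% FBS and infected with HRV-14 at moi 0.08, or mock-infected with medium. Cells were resuspended at 8 × 10^5 cells/mL with drug and read 2 days later by XTT/PMS formazan absorbance at 450/650 nm. EC50 is the concentration restoring formazan to 50% of drug-free uninfected cells. Values come from a single run or the mean of ≥2.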

Compound | pEC50
CCOC(=O)c1ccc(OCCC2CCN(c3ccc(C)nn3)CC2)cc1 [PIRODAVIR] | 7.70

Target: T2, Human rhinovirus A protease
Test: The compound was tested for binding affinity of Human Rhinovirus (HRV) 3C Protease.
Details: not given
Summary of the method: as §2

Compound | pKi
NC(=O)c1cccc(/C=C/C(=O)c2ccco2)c1 | 5.72
NC(=O)c1cccc(/C=C/C(=O)c2ccccn2)c1 | 5.74
COc1ccc(C(=O)/C=C/c2cccc(C(N)=O)c2)cc1 | 5.74
NC(=O)c1cccc(/C=C/C(=O)c2ccccc2)c1 | 6.40
CC(=O)/C=C/c1cccc(C(N)=O)c1 | 4.60
CN(C)c1ccc(C(=O)/C=C/c2cccc(C(N)=O)c2)cc1 | 5.05
NC(=O)c1ccc2c(c1)C=CC2=O | 6.92

Target: T1, Human rhinovirus A protease (Human rhinovirus sp.)
Test: Irreversible inhibition of Human Rhinovirus (HRV-14) 3C Protease
Details: Rhinovirus B
Summary of the method: as §1

Compound | K obs / 1 [M⁻¹ s⁻¹]
CCOC(=O)/C=C/c1cc(CN2CCN(c3ccccn3)CC2)cc(C(N)=O)c1 | 269
CCOC(=O)/C=C/c1cc(CSc2nnc(-c3ccccn3)o2)cc(C(N)=O)c1 | 286
COC(=O)/C=C/c1cccc(C(N)=O)c1 | 28
CCOC(=O)/C=C/c1cc(CN(CC)Cc2ccncc2)cc(C(N)=O)c1 | 96
CCOC(=O)/C=C/c1cc(CO)cc(C(N)=O)c1 | 54
CCOC(=O)/C=C/c1cc(CN2CCN(c3ccccc3C#N)CC2)cc(C(N)=O)c1 | 139
NC(=O)c1cccc(/C=C/C(=O)OCCO)c1 | 42
CCOC(=O)/C=C/c1cccc(C(N)=O)c1 | 52
NC(=O)c1cccc(/C=C/C(=O)OCc2ccccc2)c1 | 25
CCOC(=O)/C=C/c1cc(CN2CCN(C(=O)OCC)CC2)cc(C(N)=O)c1 | 130
NC(=O)c1cccc(/C=C/C(=O)OCCc2ccccc2)c1 | 83
NC(=O)c1cccc(/C=C/C(=O)OCc2ccccn2)c1 | 57
CCOC(=O)/C=C/c1cc(CN2CCN(c3ncccn3)CC2)cc(C(N)=O)c1 | 163
CCOC(=O)/C=C/c1cc(O)cc(C(N)=O)c1 | 47

Target: T1, Human rhinovirus A protease (Human rhinovirus sp.)
Test: Irreversible inhibition of Human Rhinovirus (HRV-14) 3C Protease measured as inactivation constant; inhibition@ 25
Details: concentration not given here
Summary of the method: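 FRET-based continuous fluorometric assay of 3C protease activity. Reactions were started by adding 50 nM 3CP to 1 µM substrate across three to five inhibitor concentrations. First-order inactivation rate constants were fitted by nonlinear regression at each concentration. kobs/[I] was taken by the slope method, with data adjusted for substrate depletion where needed.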

Compound | inhibition [%]
CCOC(=O)/C=C/c1cc(C(N)=O)ccc1C | 10

Test system: HeLa
Test: Antiviral activity measured as minimal inhibitory concentration using H1HeLa cells (ATCC) infected with HRV-14
Type: functional
Details: Homo sapiens

Compound | MIC [µM]
CCOC(=O)c1ccc(OCCC2CCN(c3ccc(C)nn3)CC2)cc1 [PIRODAVIR] | 0.03 (≈ 0.0111 µg/mL)

Target: T1, Human rhinovirus A protease (Human rhinovirus sp.)
Test: Irreversible inhibition of Human Rhinovirus (HRV-14) 3C Protease measured as inactivation constant; no inhibition
Details: not given
Summary of the method: as §1

Compound | K obs / 1
CCOC(=O)/C=C/c1cccc(C(=O)O)c1 | inactive

Target: T2, Human rhinovirus A protease
Test: The compound was tested for reversible inhibition of Human Rhinovirus (HRV) 3C Protease.
Details: not given

Compound | pKi
CCOC(=O)/C(C#N)=C/c1cccc(C(N)=O)c1 | 5.82
